Screening results: PubChem BioAssay, The Scripps Research Institute Molecular Screening Center
Only some compounds are listed: those with a hit (about 2.3% of all), similar ones and a draw of the others.
OXTR potentiate – potentiates the human oxytocin receptor response; P30559; CHO-OTR cells, Fluo-8 calcium fluorescence, potentiator mode; 0% = oxytocin EC15, 100% = EC100; activation, % at 3 µM; actives 0.061% (n = 320,000);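 active means activation above that plate's cutoff, the mean activation of tested compounds plus 3 SD, cut at about 6.6% in these data, passing the limit was not always enough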;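 further: 100% uses oxytocin at 75 nM as the full agonist control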
Target sequence (P30559 whole entry, looked up): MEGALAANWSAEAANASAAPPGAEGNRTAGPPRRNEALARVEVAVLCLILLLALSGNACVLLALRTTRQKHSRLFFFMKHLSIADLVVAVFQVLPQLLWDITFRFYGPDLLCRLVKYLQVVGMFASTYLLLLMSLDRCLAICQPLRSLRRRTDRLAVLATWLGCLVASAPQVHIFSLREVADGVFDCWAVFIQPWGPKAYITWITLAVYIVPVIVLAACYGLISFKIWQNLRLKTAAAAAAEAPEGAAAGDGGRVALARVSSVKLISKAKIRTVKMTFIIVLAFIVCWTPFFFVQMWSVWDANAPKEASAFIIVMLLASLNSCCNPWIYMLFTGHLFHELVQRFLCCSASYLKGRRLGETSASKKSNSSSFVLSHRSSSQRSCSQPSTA
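Assay system: CHO-OTR cells, human receptor / Also added: oxytocin at about EC15, sub-maximal agonist stimulus / Dosing: single dose, 3.0 µM nominal final compound concentration / Incubation: 6 min pre-incubation, 100 s read / Technique: Fluo-8 calcium dye fluorescence / Read-out: % activation vs EC15 and EC100 oxytocin / Benchmarks: EC15 oxytocin low, 75 nM oxytocin high / Replicates: singlicate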
OXTR ag – activates the human oxytocin receptor; actives 0.32% (n = 320,000); activation, % at 3 µM; P30559; CHO-OTR cells, Fluo-8 calcium fluorescence; normalized: DMSO 0%, oxytocin 100%; AID 2435;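 active means activation above the mean of all tested compounds plus 3 SD, cutoff set per screening run, cut at about 20% in these data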;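 further: peak over basal fluorescence ratio from a 100 s FLIPR kinetic read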
TAAR1 antagonist – human TAAR1 antagonism; Q96RJ0; CHO RD-HGA16 TAAR1, Fluo-8 calcium fluorescence, antagonist; actives 1.5% (n = 360,000); AID 624466; inhibition, % at 3 µM;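 active means inhibition above a per-plate cutoff, the mean inhibition of test compounds on that plate plus 3 SD, cut at about 49% in these data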;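 further: 0% = DMSO plus EC80 beta-PEA response and 100% = DMSO alone without agonist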
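Assay system: CHO-derived RD-HGA16 cells stably expressing human TAAR1 plus Gα16. Timing: 140 s kinetic read after compound, 140 s after agonist. Technique: kinetic Fluo-8 calcium fluorescence measurement. Measure: % inhibition of agonist calcium response.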
V1aR counter – activates human V1a receptor in oxytocin agonist counter-screen | CHO-V1R cells, Fluo-8 calcium fluorescence, agonist mode; 0% DMSO, 100% 3 nM vasopressin | activation, % at 3 µM | actives 0.25% (n = 320,000) | AID 2797;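 active means activation above the mean activation of all tested compounds plus 3 SD, per screening run, cut at about 20% in these data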;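 further: signal is peak over basal fluorescence ratio across a 100 second FLIPR read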
TAAR1 ag – human TAAR1 agonism; CHO RD-HGA16 TAAR1, Fluo-8 calcium fluorescence; vehicle wells 0%, saturating PEA agonist 100%; actives 0.99% (n = 360,000); activation, % at 3 µM; AID 624467;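 active means activation above the mean activation of all test compounds in the run plus 3 SD, cut at about 38% in these data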
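Assay system – CHO-derived RD-HGA16 cells with stable Gα16 and human TAAR1 · Compound dosing – one-point dosing at 3 µM (nominal) · Incubation – 17-24 h seeding, 75 min 37 °C dye, 30 min RT · Measured by – kinetic Fluo-8 calcium fluorescence · Control set – DMSO vehicle as 0%, PEA at EC100 as 100% · Repeats – single well for each compound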
V1aR agonist cf – confirmation of human vasopressin V1a receptor agonists | activation, % at 3 µM | actives 20% (n = 180) | CHO-V1R cells, Fluo-8 calcium fluorescence, agonist | shares compounds with V1aR counter;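 active means average activation exceeds primary screen hit cutoff, cut at about 21% in these data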;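 further: peak over basal fluorescence ratio during a 100 s FLIPR read; 0% = DMSO only wells and 100% = 3 nM vasopressin wells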
OXTR counter – activates oxytocin receptor in V1a agonist counter-screen. shares compounds with V1aR counter. activation, % at 3 µM. CHO-OTR cells, Fluo-8 calcium fluorescence. actives 10% (n = 180);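 active means mean activation over three repeats above the cutoff from the earlier oxytocin receptor agonist screen, cut at about 20% in these data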;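 further: peak over minimum fluorescence ratio within a 100 second FLIPR read; 0% = DMSO only wells and 100% = oxytocin high control wells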
* = called active by the depositor; . = not tested or not shown.

SMILES	OXTR potentiate	OXTR ag	TAAR1 antagonist	V1aR counter	TAAR1 ag	V1aR agonist cf	OXTR counter
CCOC(=O)/C(C(=Nc1ccccc1)Nc1ccccc1)=C(\C)O	1	-2	-16	-2	-3	.	.
COc1ccc(/C=C\C(=O)O[C@@H]2C(O)C(O[C@@H]3OC(C)[C@H](O[C@@H]4OCC(O[C@H]5O[C@H](CO)[C@@H](O)C(O)C5O)C(O)C4O)C(O)C3O)[C@H](OC(=O)[C@]34CCC(C)(C)C[C@@H]3C3=CCC5[C@@]6(C)CC(O)C(O[C@@H]7OC(CO)C(O)[C@H](O)[C@H]7O)[C@@](C)(C(=O)O)C6CC[C@@]5(C)[C@]3(CO)CC4)O[C@H]2C)cc1 (stereo partly drawn)	-7	6	.	73*	.	79*	44*
CC1CN=C(N(Cc2ccccc2)C(=O)Nc2ccccc2)S1 (stereo not drawn)	-14	0	0	1	12	.	.
CCC[C@@H]1C[C@@H](C(=O)N[C@@H](C2O[C@H](SC)[C@H](O)[C@@H](O)[C@H]2O)[C@H](C)Cl)N(C)C1 (stereo partly drawn)	-2	1	.	43*	.	4	1
Cc1cccc(OCC(=O)Nc2ccc3c(c2)C(=O)NC3=O)c1	-6	4	18	3	11	.	.
Cc1ccc2[nH]c(C(=O)N/N=C/c3ccccc3C(=O)O)c(-c3ccccc3)c2c1	-7	0	3	1	6	.	.
CS(=O)(=O)c1ccc(Cl)c(NC(=O)C2CCCCN2S(=O)(=O)c2ccccc2)c1 (stereo not drawn)	-9	1	-8	0	1	.	.
COc1ccc(CCNC(=O)C2CC3Cn4c(nc5cc6ccccc6cc54)C3N2C)cc1 (stereo not drawn)	-9	5	-3	6	20	.	.
CN[C@H]1C[C@@H](c2ccccc2Br)N(C(C)=O)C[C@H]1CO	.	.	-16	.	2	.	.
COC(=O)[C@]12C[C@H](CC(=O)N3CCOCC3)C(=O)N(Cc3ccccc3)C1=C[C@H](C(C)C)O[C@@H]2C1CC1	.	.	-13	.	1	.	.
Cc1cccc(N(C)S(=O)(=O)c2c(C)[nH]c(C)c2C(=O)N2CCCC2)c1	-2	1	-9	1	5	.	.
CC(OC(=O)/C(C#N)=C/c1ccc(N(C)C)cc1)C(=O)N(C)Cc1ccccc1 (stereo not drawn)	-17	18	43	30*	16	32*	19
N#CC(NC(=O)OCc1ccccc1)c1ccccc1 (stereo not drawn)	-8	-2	5	-1	9	.	.
S=C(NCc1ccc(Cl)cc1)Nc1ccncc1	-16	17	3	22*	15	14	16
CC[N+]1=C(C)C(C)(C)c2cc(C)ccc21	-4	14	17	23*	2	5	3
CSc1nnc(N2C(=O)C(O)=C(C(=O)c3ccco3)C2c2ccc(F)cc2)s1 (stereo not drawn)	-5	19	-32	33*	3	7	6
CCN1CCN(Cc2ccc(NC(=O)c3cc(NC(=O)N4CCNC4=O)cc(OC)c3)cc2C(F)(F)F)CC1	-9	0	32	0	5	.	.
CCCCCn1c(=O)c(C(=O)c2ccccc2)nc2ccccc21	7	-1	6	-2	-2	.	.
CN(C(=O)c1cccc(NC(=O)Cc2ccc(NC(=O)C3CCCN(C(=O)c4ccccc4)C3)cc2)c1)C1CCCC1 (stereo not drawn)	.	.	-21	.	3	.	.
Cc1ccc(C)c(OCC(=O)Nc2ccccc2C(=O)NC2CC2)c1	.	.	-4	.	2	.	.
Cc1ccc(CN(C(=O)Cc2cccs2)C(C(=O)NC2CCCC2)c2ccncc2)cc1 (stereo not drawn)	-1	-2	6	0	1	.	.
Fc1ccc(CSc2ccc3nnc(-c4cccs4)n3n2)cc1	-10	-1	-5	24*	3	1	0
O=C(NNC(=S)NC(=O)c1ccco1)c1ccc(F)cc1	-12	19	-17	29*	9	11	6
